Consider 2 compounds from publication PMC9543358 (British Journal of Clinical Pharmacology, 2022).

One data set relates to albumin in human plasma. The note with it: cited from earlier work.
For data set [1] the following is noted: cited from earlier work.
A short description of data set [2]: Population pharmacokinetic model of cabotegravir plasma concentrations. Conditions: for IIV of CL/F / IIV of F1 / IIV of KALA / IIV of KAoral / IIV of V2/F: interindividual variability; for Smoke on CL/F (fractional change of CL/F in current smokers): current smoker. It counts as in vivo, human. In outline: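 Human plasma concentrations (23 926 from 1647 adults, HIV‑1‑infected and uninfected, 16 phase 1–3 studies; oral 10–60 mg, IM 200–800 mg) of the test compound were fitted in NONMEM (FOCE with interaction). The model was two‑compartment with first‑order oral and IM absorption and elimination, with a weight power function (shared exponents) on clearances and volumes. BQL data were handled by likelihood, with IOV on KALA/F1.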

For data set [3] the following is noted: cited from earlier work. The source holds these as a separate data set.
In a further data set the test system is HIV. The note with it: cited from earlier work.
The conditions of data set [4]: cited from earlier work. This is another data set of the same source.
The mark [5] stands for this setting: base model, typical subject of 76.6 kg.

Take `C[C@H]1CO[C@@H]2Cn3cc(C(=O)NCc4ccc(F)cc4F)c(=O)c(O)c3C(=O)N12` [CAB, Cabotegravir]: the “binding in human plasma (primarily to albumin)” value in the data set with albumin in human plasma is recorded as above 99%. For the same compound, in data set [1] (following oral dosing), the apparent clearance is 0.21 L/h and the “apparent volume of distribution” value is given as 12.3 L. Moreover, the route of elimination result in data set [1] (hepatic metabolism) was “hepatic metabolism via UGT1A1 with a minor component by UGT1A9”. In data set [2] (base model), the “IIV of CL/F” value was found to be 24.9%, the “IIV of F1” value is given as 17.2%, the “IIV of KALA” value is reported as 71.4% and the “IIV of KAoral” value was 61.4%. The “IIV of V2/F” value in data set [2] (base model) was 22.6%. Further, the “BWT on V2/F and V3/F (exponent)” value in data set [2] (base model, power function of baseline body weight) is listed as 0.675. In addition, in data set [2] (setting [5]), the “CL/F, apparent central clearance” value turned out to be 0.16 L/h; the “KALA, absorption rate constant for LA IM injection” value is 0.000642 h⁻¹; the “KAoral, absorption rate constant for oral tablet” value was determined as 1.12 h⁻¹. Also, in data set [2] (covariate evaluation, final model), the “race and age as covariates of PK” value is “not significant covariates”. Moreover, in data set [2] (final model), the “BWT on V2/F and V3/F (exponent)” value is 0.702; the “KALA lower in females than males” value is reported as 50.9%; the “KALA lower in subjects with BMI of 32.5 kg/m^2 (90th percentile) than BMI of 20.9 kg/m^2 (10th percentile)” value is reported as 28.6%; the “KAoral, absorption rate constant for oral tablet” value was determined as 1.41 h⁻¹. In data set [2] (final model), the “Smoke on CL/F (fractional change of CL/F in current smokers)” value was determined as 17.4%, the “IIV of CL/F” value was found to be 23.3%, the “IIV of F1” value is recorded as 17.4% and the “IIV of KALA” value is given as 57.9%. In data set [2] (final model), the “IIV of KAoral” value was found to be 89.4% and the “IIV of V2/F” value is given as 20.3%. The “BMI exponent on KALA” value in data set [2] (final model, BMI/25.4) is given as −0.766. Also, in data set [2] (final model, BWT 76.6 kg, not current smoker), the “CL/F, apparent central clearance” value was 0.151 L/h. Besides, the “Smoke on CL/F (fractional change of CL/F in current smokers)” value in data set [2] (final model, listed as cabotegravir) is listed as 17.4%. Moreover, the “Female on KALA (fractional change)” value in data set [2] (final model, female vs male) was −50.9%. For the same compound, in data set [2] (final model, male, unsplit injection, BMI 25.4, needle length 1.5 inch), the “KALA, absorption rate constant for LA IM injection” value was 0.000733 h⁻¹. In data set [2] (final model, needle length/1.5 inch), the “NDL exponent on KALA” value was 0.478. Besides, the Vd/F in data set [2] (human, plasma, other: oral tablet and LA IM injection, modelled together, V2/F, apparent central compartment volume of distribution, base model, typical subject of 76.6 kg) turned out to be 5.5 L. Moreover, the “dose proportionality of exposure” value in data set [2] (oral 10 to 60 mg, LA 200 to 800 mg) is on record as “dose proportional”. For the same compound, in data set [3], the permeability classification result is recorded as “high permeability” and the solubility classification entry is “low solubility”. Also, in the data set with HIV, the “PA‐IC90, in vitro protein‐adjusted concentration resulting in 90% of the maximum inhibition of viral growth” value was 0.166 µg/mL.
For `C[C@@H]1CCO[C@H]2Cn3cc(C(=O)NCc4ccc(F)cc4F)c(=O)c(O)c3C(=O)N12` [DTG, dolutegravir], in data set [4], the “CL/F higher in current smokers” value is listed as 16% and the “estimated absolute oral bioavailability higher in females than in males” value was 21%.
